The Ki is a dissociation constant, usually derived from enzyme kinetics or from competition with a known ligand. A higher Ki goes with weaker binding. As usually defined, the inhibition is the change of the read-out against control, counted positive when it falls.

Here are results for 24 molecules from ChEMBL document CHEMBL4725407, “New cannabinoid receptor antagonists as pharmacological tool” (Bioorg Med Chem, 2020).

Activity calls are given as the source filed them. No cut-off for these calls is given here.

The target in data set [1] is T1, Cannabinoid receptor 1 (Homo sapiens, UniProt P21554). Description: Displacement of [3H]CP55940 from human CB1R transfected in HEK293EBNA cell membranes incubated for 90 mins by Microbeta TriLux based luminescence analysis. Also noted: species or system HEK293-EBNA.
In a further data set the target is Cannabinoid receptor 2 (Homo sapiens, UniProt P34972). Description: Displacement of [3H]CP55940 from human CB2R transfected in HEK293EBNA cell membrane incubated for 90 mins by Microbeta TriLux based luminescence analysis. The data set is classed as cell membranes, HEK293-EBNA. In general terms: Displacement assays read how much labelled ligand stays bound in the presence of the test substance.

A further data set has as its system HEK293-EBNA. Put plainly: Selectivity index, ratio of Ki for human CB1R transfected in HEK293EBNA cell membrane to ratio of Ki for human CB2R transfected in HEK293EBNA cell membrane incubated for 90 mins by Microbeta TriLux based luminescence analysis. The gist of the method:
(§1)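 Membranes of HEK293EBNA cells expressing human CB1 (~0.415 mg/mL protein) or CB2 (~0.18 mg/mL) incubated 90 min at 30 °C with [³H]-CP55940 (0.54 nM CB1; 0.33 nM CB2) and competitor, in Tris buffer pH 7.4 with EDTA, MgCl₂, BSA. Filtered, washed, bound radioactivity counted; IC50 by curve fitting, Ki by Cheng–Prusoff; selectivity = Ki CB1/Ki CB2.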

Data set [2] concerns the target T1, Cannabinoid receptor 1. Description: Displacement of [3H]CP55940 from human CB1R transfected in HEK293EBNA cell membrane incubated for 90 mins by Microbeta TriLux based luminescence analysis relative to control. Type of data set: cell membranes. To be noted: HEK293-EBNA. The gist of the method: as §1
The species named for a further data set is Mus musculus. Description: Antagonist activity at cannabinoid receptor in ICR mouse vas deferens assessed as reduction of WIN55212-2-induced inhibition of electrically evoked contraction at 1 uM incubated for 10 mins prior to WIN55212-2 addition. The data set is classed as tissue-based.
A further data set relates to MC3T3-E1. Put plainly: Cytotoxicity against mouse MC3T3-E1 cell assessed as reduction in cell viability at 1 uM incubated for 48 hrs by MTT assay. Conditions: mc3t3-e1, 48 h. Type of data set: cell-based. The gist of the method: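 MC3T3-E1 cells in 96-well plates, 24 h in DMEM/10% FBS, then 48 h with compound at 10⁻⁶ M or vehicle; viability by MTT reduction; three experiments in sextuplicate.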

For data set [3], the target named is Cannabinoid receptor 2 (Mus musculus) (UniProt P47936). Put plainly: Agonist activity at CB2 receptor in mouse MC3T3-E1 cells assessed as induction of bone activity by measuring increase in collagen I gene expression at 1 uM incubated for 72 hrs by real time PCR analysis. Type of data set: cell-based. The gist of the method:
(§2)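 MC3T3-E1 cells in DMEM/10% FBS for 24 h; attached cells moved to osteogenic medium (50 μg/mL ascorbic acid, 10⁻⁹ M dexamethasone, 10 mM β-glycerophosphate) with agent (HU308 10⁻⁶–10⁻⁸ M; antagonists 10⁻⁶ M) or vehicle, 72 h at 37 °C, 5% CO₂. Collagen type I mRNA from total RNA by RT-qPCR, ΔΔCT relative quantification; three experiments in triplicate.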

Data set [4] has the same target. Put plainly: Antagonist activity at CB2 receptor in mouse MC3T3-E1 cells assessed as inhibition of HU308-induced collagen I gene expression at 1 uM pretreated with compound and HU308 for 24 hrs followed by further incubation with HU308 for 48 hrs by real time PCR analysis. The data set is classed as cell-based. Conditions: filed as antagonist, time 72.0 hrs. The procedure, abridged:
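MC3T3-E1 cells seeded 24 h in DMEM/10% FBS, then pre-treated 24 h in osteogenic medium (ascorbic acid, dexamethasone, β-glycerophosphate) with 10⁻⁶ M antagonist plus HU308 10⁻⁸ M; medium then replaced by osteogenic medium with HU308 10⁻⁸ M alone (controls vehicle) for 48 h more. Collagen I mRNA by RT-qPCR, ΔΔCT; three experiments in triplicate.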
(Real-time PCR tracks product formation cycle by cycle.)

The target is the same in data set [5]. Description: Agonist activity at CB2 receptor in mouse MC3T3-E1 cells assessed as induction of bone activity by measuring increase in collagen I gene expression at 0.01 to 1 uM incubated for 72 hrs by real time PCR analysis. The data set is classed as cell-based. To be noted: filed as agonist, dose microM 0.01-1, time 72.0 hrs. The procedure, abridged: as §2

Sequence of Cannabinoid receptor 2 (Mus musculus) (P47936 whole entry): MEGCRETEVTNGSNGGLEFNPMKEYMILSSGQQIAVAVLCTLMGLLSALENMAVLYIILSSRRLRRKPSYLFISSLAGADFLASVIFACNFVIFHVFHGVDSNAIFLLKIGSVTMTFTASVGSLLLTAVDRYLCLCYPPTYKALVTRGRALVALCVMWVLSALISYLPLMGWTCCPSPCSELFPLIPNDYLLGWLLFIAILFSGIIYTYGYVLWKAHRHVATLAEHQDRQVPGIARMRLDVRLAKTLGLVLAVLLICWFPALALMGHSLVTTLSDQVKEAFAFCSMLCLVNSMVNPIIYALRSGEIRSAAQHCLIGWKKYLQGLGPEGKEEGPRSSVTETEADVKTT
Sequence of Cannabinoid receptor 2 (P34972 whole entry): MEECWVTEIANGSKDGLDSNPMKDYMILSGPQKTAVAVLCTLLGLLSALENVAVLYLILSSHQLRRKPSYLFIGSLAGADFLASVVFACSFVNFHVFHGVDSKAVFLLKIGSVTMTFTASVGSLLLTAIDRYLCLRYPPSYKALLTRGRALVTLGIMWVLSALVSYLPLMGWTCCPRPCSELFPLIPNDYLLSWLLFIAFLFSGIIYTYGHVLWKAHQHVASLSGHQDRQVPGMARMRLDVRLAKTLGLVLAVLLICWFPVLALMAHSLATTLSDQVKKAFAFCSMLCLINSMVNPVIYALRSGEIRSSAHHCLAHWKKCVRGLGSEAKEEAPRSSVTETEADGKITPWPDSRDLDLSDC
T1 sequence (P21554 whole entry): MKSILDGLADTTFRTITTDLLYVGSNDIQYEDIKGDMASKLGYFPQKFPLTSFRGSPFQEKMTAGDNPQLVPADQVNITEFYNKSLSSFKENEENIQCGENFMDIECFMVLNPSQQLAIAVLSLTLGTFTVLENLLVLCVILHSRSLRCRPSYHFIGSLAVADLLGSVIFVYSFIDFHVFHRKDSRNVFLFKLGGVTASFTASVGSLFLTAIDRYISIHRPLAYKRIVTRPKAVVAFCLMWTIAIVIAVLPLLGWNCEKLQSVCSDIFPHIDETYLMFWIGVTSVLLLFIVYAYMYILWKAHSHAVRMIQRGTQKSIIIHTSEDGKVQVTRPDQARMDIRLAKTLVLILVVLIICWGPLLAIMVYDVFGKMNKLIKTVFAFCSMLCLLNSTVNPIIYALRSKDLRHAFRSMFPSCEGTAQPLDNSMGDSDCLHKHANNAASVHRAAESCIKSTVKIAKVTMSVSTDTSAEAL

Consider `O=[N+]([O-])c1ccc2[nH]nc(OCc3cccc4ccccc34)c2c1`, for which the Ki on Cannabinoid receptor 1 [1] is above 40 µM; on Cannabinoid receptor 2, 0.9 µM. Further, in the data set on HEK293-EBNA, the Ratio Ki was above 44.4. At Cannabinoid receptor 1 [2], this molecule displayed an inhibition of 38%. The inhibition entry in the data set listed under Mus musculus (filed as antagonist) is “Active”.
Regarding `CCCCCOc1nn(CCCCC)c2ccc([N+](=O)[O-])cc12`, the Ratio Ki in the data set on HEK293-EBNA was found to be 1.9. The inhibition entry in the data set listed under Mus musculus is “inactive”.
On to `Cn1nc(OCc2ccc3ccccc3c2)c2ccccc21`, for which the Ki at Cannabinoid receptor 1 [1] was determined as 4 µM; at Cannabinoid receptor 2, 10.1 µM. The Ratio Ki in the data set on HEK293-EBNA was found to be 0.4. In the data set listed under Mus musculus (filed as antagonist), the inhibition entry is “Active”.
Take `CCCCCn1nc(OCc2ccc(OC)cc2)c2cc([N+](=O)[O-])ccc21`: the Ratio Ki in the data set on HEK293-EBNA was 1.6. Also, the inhibition entry in the data set listed under Mus musculus (filed as antagonist) was “Active”.
Turning to `CCCCCn1nc(OCc2ccc3ccccc3c2)c2cc([N+](=O)[O-])ccc21`, the Ratio Ki in the data set on HEK293-EBNA turned out to be 1.2. In addition, the inhibition result in the data set filed under Mus musculus is “inactive”.
For the molecule `c1ccc2cc(COc3nn(CCC4CCCCC4)c4ccccc34)ccc2c1`, the Ki was 0.15 µM on Cannabinoid receptor 1 [1] and above 40 µM on Cannabinoid receptor 2. For the same molecule, in the data set on HEK293-EBNA, the Ratio Ki is below 0.004. Besides, the inhibition result in the data set filed under Mus musculus is “inactive”.
With `CCCn1nc(OCc2ccc3ccccc3c2)c2cc([N+](=O)[O-])ccc21`, the Ki at Cannabinoid receptor 1 [1] turned out to be 0.356 µM; at Cannabinoid receptor 2, 0.47 µM. Besides, in the data set with HEK293-EBNA, the Ratio Ki is 0.8. Moreover, in the data set on MC3T3-E1, the Activity entry is on record as “Non-Toxic”. The outcome in data set [3] was inactive. The inhibition entry (in [4]; in the data set listed under Mus musculus (filed as antagonist)) was “Active” each time.
Take `c1ccc(COc2nn(Cc3ccccc3)c3ccccc23)cc1`: in the data set with HEK293-EBNA, the Ratio Ki turned out to be 0.7. In the data set listed under Mus musculus, the inhibition result is “inactive”.
`CCCCCCC(C)(C)c1cc(OC)c([C@H]2C=C(CO)[C@H]3C[C@@H]2C3(C)C)c(OC)c1`: the outcome in data set [5] was Active.
With `Cn1nc(OCCc2ccccc2)c2cc([N+](=O)[O-])ccc21`, the results for the Ki on Cannabinoid receptor 1 [1] and at Cannabinoid receptor 2 were above 40 µM and 1.2 µM, respectively. Further, the Ratio Ki with HEK293-EBNA was above 33.3. Further, the inhibition at Cannabinoid receptor 1 [2] amounted to 25%. Further, in the data set filed under Mus musculus, the inhibition result is “inactive”.
Consider `COc1ccc(COc2n[nH]c3ccc([N+](=O)[O-])cc23)cc1`, for which the Ki at Cannabinoid receptor 1 [1] is above 40 µM; on Cannabinoid receptor 2 it was 1.8 µM. Also, the Ratio Ki in the data set with HEK293-EBNA is above 22.2. Further, the inhibition entry in the data set filed under Mus musculus was “inactive”.
On to `O=[N+]([O-])c1ccc2c(c1)c(OCc1ccccc1)nn2Cc1ccccc1`, for which, in the data set on HEK293-EBNA, the Ratio Ki is 3. Further, in the data set filed under Mus musculus, the inhibition result was “inactive”.
Turning to `c1ccc2c(COc3n[nH]c4ccccc34)cccc2c1`, the Ki at Cannabinoid receptor 1 [1] came out at 1.6 µM; on Cannabinoid receptor 2, 0.44 µM. Moreover, the Ratio Ki in the data set on HEK293-EBNA was found to be 3.6. Further, the inhibition result in the data set filed under Mus musculus is “inactive”.
For the molecule `Cc1c(C(=O)NN2CCCCC2)nn(-c2ccc(Cl)cc2Cl)c1-c1ccc(I)cc1`, the inhibition entry in the data set listed under Mus musculus (filed as antagonist) was “Active”.
For the molecule `O=[N+]([O-])c1ccc2c(c1)c(OCc1ccc3ccccc3c1)nn2Cc1ccccc1`, the Ratio Ki in the data set with HEK293-EBNA is above 25. For the same molecule, the inhibition entry in the data set filed under Mus musculus was “inactive”.
With `COc1ccc(COc2n[nH]c3ccccc23)cc1`, the figures for the Ki at Cannabinoid receptor 1 [1] and at Cannabinoid receptor 2 were 21 µM and 4.5 µM, respectively. In the data set on HEK293-EBNA, the Ratio Ki is 4.7. Further, in the data set filed under Mus musculus, the inhibition entry is “inactive”.
The like results for `O=[N+]([O-])c1ccc2[nH]nc(OCc3ccc4ccccc4c3)c2c1` were, in that order, 13.6 µM, 5 µM, 2.7 and “inactive”.
For `c1ccc2c(c1)c(OCC1CCCCC1)nn2CC1CCCCC1`, the Ratio Ki in the data set with HEK293-EBNA stood at 0.2. The inhibition result in the data set filed under Mus musculus was “inactive”.
Regarding `CCCn1nc(OCc2ccc3ccccc3c2)c2cc(N)ccc21`, the Ki at Cannabinoid receptor 1 [1] came out at 1.6 µM; at Cannabinoid receptor 2, 2.9 µM. Further, the Ratio Ki with HEK293-EBNA was 0.6. Also, in the data set filed under Mus musculus, the inhibition result was “inactive”.
With `Cn1nc(OCc2cccc3ccccc23)c2cc([N+](=O)[O-])ccc21`, the values for the inhibition constant Ki at Cannabinoid receptor 1 [1] and on Cannabinoid receptor 2 were at least 40 µM and 0.25 µM, respectively. Further, the Ratio Ki in the data set on HEK293-EBNA is above 160. The inhibition result in the data set listed under Mus musculus (filed as antagonist) was “Active”.
With `c1ccc2cc(COc3n[nH]c4ccccc34)ccc2c1`, the Ki on Cannabinoid receptor 1 [1] is 21.7 µM; at Cannabinoid receptor 2, 7 µM. In addition, the Ratio Ki in the data set on HEK293-EBNA stood at 3.1. In addition, the inhibition entry in the data set filed under Mus musculus is “inactive”.
For the molecule `Cn1nc(OCc2ccc3ccccc3c2)c2cc([N+](=O)[O-])ccc21`, the Ki was above 40 µM at Cannabinoid receptor 1 [1] and 3.5 µM on Cannabinoid receptor 2. Further, the Ratio Ki in the data set on HEK293-EBNA is above 11.4. The inhibition result in the data set filed under Mus musculus (filed as antagonist) was “Active”.
On to `O=[N+]([O-])c1ccc2c(c1)c(OCC1CCCCC1)nn2Cc1ccccc1`, for which the Ratio Ki in the data set on HEK293-EBNA was above 444. The Activity entry in the data set with MC3T3-E1 was “Non-Toxic”. In addition, the outcome in data set [3] was inactive. Besides, the inhibition result (in data set [4]; in the data set filed under Mus musculus (filed as antagonist)) was “Active” throughout.
On to `Nc1ccc2c(c1)c(OCc1ccccc1)nn2Cc1ccccc1`, for which the Ratio Ki in the data set with HEK293-EBNA came to 2.5. Moreover, the inhibition entry in the data set filed under Mus musculus (filed as antagonist) is “Active”.
